Test [1] is described as follows: Binding affinity to subsite B/B' and subsite C/C' in S1S2 domain of GluA2 receptor expressed in Escherichia coli by crystallography. A digest of the protocol:
(§1)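 GluA2 S1S2 domain (flip form via N754S, GluA2i) expressed in E. coli Origami B (DE3) cells, IPTG 0.5 mM final at 20°C for 20 h. Purified by Ni-NTA, sizing and ion exchange with glutamate in all buffers. Protein at 0.3 mM with 10 mM glutamate, ligand 5 mM final. Co-crystals grown by hanging drop at 4°C against 16–18% PEG 8K, 0.1 M sodium cacodylate, 0.1–0.15 M zinc acetate, pH 6.5.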

Test [2] in a line: Binding affinity to subsite C/C' in S1S2 domain of GluA2 receptor expressed in Escherichia coli by crystallography. Summed up:
as §1

Test [3] is described as follows: Binding affinity to subsite A in S1S2 domain of GluA2 receptor expressed in Escherichia coli by crystallography. Summed up: as §1

The structures appear in SMILES notation. Active and inactive are the calls of the source. The rule behind the calls is not given here.

For the compound `NS(=O)(=O)c1cc2c(cc1Cl)NC(C1CC3C=CC1C3)NS2(=O)=O` (stereo not given), the result in test [1] was Active.

For `NS(=O)(=O)c1cc2c(cc1Cl)NC(C(Cl)Cl)NS2(=O)=O` (stereo not given), in test [1], the outcome was Active.

`C=CCSCC1Nc2cc(Cl)c(S(N)(=O)=O)cc2S(=O)(=O)N1` (stereo not given): in test [1], the outcome was Active. For `CC1Nc2ccc(Cl)cc2S(=O)(=O)N1` (stereo not given), in test [2], the result was Active.

As for `O=C1c2cc3c(cc2OC2CCCN12)OCCO3` (stereo not given), the result in test [1] and in test [3] was Active. For `NS(=O)(=O)c1cc2c(cc1C(F)(F)F)NCNS2(=O)=O`, the outcome in test [2] was Active. For `NS(=O)(=O)c1cc2c(cc1Cl)NCNS2(=O)=O`, the outcome in test [2] was Active. In the case of `COc1ccc(C(=O)N2CCCC2=O)cc1`, the result in test [1] and in test [3] was Active.

The values are drawn from ChEMBL document CHEMBL1157607, “Piracetam defines a new binding site for allosteric modulators of alpha-amino-3-hydroxy-5-methyl-4-isoxazole-propionic acid (AMPA) receptors” (J Med Chem, 2010).
